Converted amounts (≈) assume the structure as drawn. “Also recorded” adds a separate entry of the source. Read-outs that look alike come from different tables or passages of the source.
How the values were obtained:
[1] = tested on: five bacterial pathogens; test: Bacterial growth inhibition at single concentration, whole panel; assay type: cell-based; conditions: 32 μg/mL, in words
[2] = tested on: A. baumannii; test: Bacterial growth inhibition at single concentration; assay type: cell-based, Acinetobacter baumannii; conditions: 32 μg/mL (15–17 μM), OD600, 18 h
[3] = tested on: S. aureus; test: as above; assay type: cell-based, Staphylococcus aureus; conditions: 32 μg/mL (15–17 μM), OD600, 18 h; in words
[4] = SPR binding of peptides on immobilized liposomes; conditions: POPC lipid systems, 100 μM peptide
[5] = tested on: S. aureus; test: MIC, whole cell growth inhibition dose response; assay type: cell-based, Staphylococcus aureus; conditions: for MIC: Staphylococcus aureus, MRSA
[6] = tested on: E. coli; test: MIC, whole cell growth inhibition dose response; assay type: cell-based, Escherichia coli; conditions: n=2
[7] = tested on: K. pneumoniae; test: MIC, whole cell growth inhibition dose response; assay type: cell-based, Klebsiella pneumoniae; conditions: n=2
[8] = tested on: A. baumannii; test: MIC, whole cell growth inhibition dose response; assay type: cell-based, Acinetobacter baumannii; conditions: polystyrene 96-well plate, n=2
[9] = Liposome leakage; conditions: 20 μM peptide, CF dequenching
Procedure, shortened: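 Vesicles: 5 mg DOPC in chloroform, dried under N2, then freeze-dried 2 h to remove residual solvent. The lipid was redissolved in diethyl ether and hydrated in 10 mM HEPES, 100 mM KCl, pH 7.4, containing 50 mM carboxyfluorescein (quenching level). Peptide at 20 μM was mixed with vesicles for 3 min equilibration. Release was followed as the fluorescence dequenching rate.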

[10] = non-binding surface 96-well plate

Cbz-(AzPro-Pro)4-O^tBu [Peptide 18]
antibacterial activity (growth inhibition) over the bacterial panel [1]: little inhibition

HCl.H-(Pro-AzPro)4-Cbz [Peptide 23]
antibacterial activity (growth inhibition) over the bacterial panel [1]: little inhibition

HCl. H-(Pro-AzPro)8-Cbz [Peptide 16]
A. baumannii growth inhibition [2]: some activity
S. aureus growth inhibition [3]: some activity

Boc-(Pro-AzPro)8-H.HCl [Peptide 17]
A. baumannii growth inhibition [2]: some activity
S. aureus growth inhibition [3]: some activity

Ac-(AzPro-Pro)8-NHCH2CH2OH [Peptide 2]
SPR binding response [4]: showed some binding response
antibacterial activity (growth inhibition) over the bacterial panel [1]: considerable loss of activity

Cbz-(AzPro-Pro)4-OH [Peptide 19]
antibacterial activity (growth inhibition) over the bacterial panel [1]: little inhibition

Cbz-(AzPro-Pro)8-OH [Peptide 14]
antibacterial activity (growth inhibition) over the bacterial panel [1]: considerable loss of activity; also recorded: largely abolishes all activity

H-(AzPro-Pro)4-O^tBu [Peptide 20]
antibacterial activity (growth inhibition) over the bacterial panel [1]: largely abolishes all activity

CN[C@H](CC(C)C)C(=O)N[C@H]1C(=O)N[C@@H](CC(N)=O)C(=O)N[C@H]2C(=O)N[C@H]3C(=O)N[C@H](C(=O)N[C@H](C(=O)O)c4cc(O)cc(O)c4-c4cc3ccc4O)[C@H](O)c3ccc(c(Cl)c3)Oc3cc2cc(c3O[C@@H]2O[C@H](CO)[C@@H](O)[C@H](O)[C@H]2O[C@H]2C[C@](C)(N)[C@H](O)[C@H](C)O2)Oc2ccc(cc2Cl)[C@H]1O [Vancomycin]
MIC ([5]; read-out: MIC S. aureus MRSA NBS plate): 2 µg/mL (≈ 1.38 µM)
MIC ([5]; read-out: MIC S. aureus MRSA PS plate): 2 µg/mL (≈ 1.38 µM)

Colistin
MIC E. coli FDA Control NBS plate [6, 10]: 0.016 µg/mL
MIC E. coli FDA Control PS plate ([6]; polystyrene 96-well plate): 0.125 µg/mL
MIC K. pneumoniae MDR NBS plate [7, 10]: 0.06 µg/mL
MIC K. pneumoniae MDR PS plate ([7]; polystyrene 96-well plate): 0.25 µg/mL
MIC A. baumannii Type PS plate [8]: 1 µg/mL
MIC S. aureus MRSA NBS plate ([5]; non-binding surface 96-well plate, n=2): >32 µg/mL
MIC S. aureus MRSA PS plate ([5]; polystyrene 96-well plate, n=2): >32 µg/mL

Cbz-(AzPro-Pro)8-(N-Methyl AzPro) [Peptide 13]
antibacterial activity (growth inhibition) over the bacterial panel [1]: highest activity

Cbz-(AzPro-Pro)16-O^tBu [Peptide 11]
antibacterial activity (growth inhibition) over the bacterial panel [1]: considerable loss of activity; also recorded: drastic loss in activity

Formyl-(AzPro-Pro)7-NHCH2CH2OH [Peptide 5]
antibacterial activity (growth inhibition) over the bacterial panel [1]: largely abolishes all activity

H-(AzPro-Pro)8-NHCH2CH2OH [Peptide 4]
antibacterial activity (growth inhibition) over the bacterial panel [1]: considerable loss of activity

Cbz-(AzPro-Pro)8-O^tBu [Peptide 8]
SPR binding response [4]: showed some binding response
antibacterial activity (growth inhibition) over the bacterial panel [1]: highest activity

Boc-(Pro-AzPro)4-H [Peptide 22]
antibacterial activity (growth inhibition) over the bacterial panel [1]: little inhibition

Boc-(Pro-AzPro)8-Cbz [Peptide 10]
SPR binding response [4]: showed some binding response

Formyl-(AzPro-Pro)6-NHCH2CH2OH [Peptide 6]
antibacterial activity (growth inhibition) over the bacterial panel [1]: largely abolishes all activity

H-(Pro-AzPro)8-H [Peptide 9]
antibacterial activity (growth inhibition) over the bacterial panel [1]: highest activity

Cbz-(AzPro-Pro)8-NHCH2CH2OH [Peptide 1]
SPR binding response [4]: showed some binding response
DOPC liposome leakage [9]: 13%
A. baumannii growth inhibition [2]: 38%
antibacterial activity (growth inhibition) over the bacterial panel [1]: highest activity

From paper PMC8366898 (European journal of medicinal chemistry, 2018)
